The list is not random: actives were taken first. Their share in the collection is about 3.2%.
HTRA1 inh: HTRA1 (human) protease inhibition. Q92743. recombinant HTRA1, FP-rhodamine activity-based probe, fluorescence polarization. inhibition, % at 5.96 µM. 0.5% of 340,000 active. AID 504803; in the data active = inhibition above about 36%;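 also: 0% = enzyme with DMSO and 100% = wells lacking enzyme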
Target sequence (Q92743 whole entry, looked up): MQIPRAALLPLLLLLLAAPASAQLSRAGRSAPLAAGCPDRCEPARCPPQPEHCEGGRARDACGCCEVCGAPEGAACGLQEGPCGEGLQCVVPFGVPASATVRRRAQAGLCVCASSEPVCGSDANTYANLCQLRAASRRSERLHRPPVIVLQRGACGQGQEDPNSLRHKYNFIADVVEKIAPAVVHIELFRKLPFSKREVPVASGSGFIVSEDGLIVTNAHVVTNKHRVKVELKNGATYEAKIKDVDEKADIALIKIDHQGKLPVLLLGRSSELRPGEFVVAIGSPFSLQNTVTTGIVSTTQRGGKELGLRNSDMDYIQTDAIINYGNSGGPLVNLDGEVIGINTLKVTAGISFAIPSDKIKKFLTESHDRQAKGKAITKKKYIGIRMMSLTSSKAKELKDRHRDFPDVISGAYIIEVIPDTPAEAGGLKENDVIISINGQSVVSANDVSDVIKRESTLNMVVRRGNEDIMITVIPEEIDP
DAGLB inhibitor: blocks human DAGLB lipase activity; 0.059% of 340,000 active; HEK293T DAGLB membrane lysate, EnzChek fluorogenic substrate; inhibition, % at 5.17 µM; AID 504411; Q8NCG7; in the data active = inhibition above about 34%;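 also: 0% = enzyme with vehicle and 100% = wells lacking enzyme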
PRMT1 inh: blocks human protein arginine methyltransferase 1 | AID 652257 | 1.3% of 370,000 active | Q99873 | inhibition, % at 2.79 µM | recombinant PRMT1, activity-based probe fluorescence polarization;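 active = inhibition above about 21% made by adding two undisclosed values, limit read from the data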
mABHD4 FP: inhibits mouse alpha/beta hydrolase domain 4. purified mABHD4, FP-Rh probe fluorescence polarization. 0.54% of 370,000 active. AID 720543. Q8VD66. inhibition, % at 8.92 µM;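 active = inhibition exceeding the mean over every tested compound plus 3 SD, cut at about 30% in these data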;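 also: 0% = plate median of compound wells and 100% = S159A mutant with DMSO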
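Test system: mABHD4 protein | Buffer or medium: HEPES pH 7.0 buffer, 150 mM NaCl, 0.01% Pluronic F-127 | Probe or stimulus: FP-Rh fluorescent activity-based probe, added after compound pre-incubation | Timing: Pre-incubation 45 min, probe exposure 60 min, at 25 °C | Technique: Fluorescence polarization, excitation 525 nm, emission 598 nm, BODIPY TMR filters | Repeats: Single well per compound (singlicate)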
rCAG binder: binds r(CAG) RNA repeats | r(CAG) RNA repeat, TO-PRO-1 dye displacement fluorescence | inhibition, % at 3 µM | 1.3% of 370,000 active | AID 651821;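 active = inhibition above the plate cutoff, the mean of all test compounds on that plate plus 3 SD, cut at about 35% in these data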;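 also: 0% = DMSO alone and 100% = 100 µM mitoxantrone as full dye displacement; higher means more dye released from RNA so lower well fluorescence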
LEDGF integ inh: blocks HIV-1 LEDGF/p75-dependent DNA integration. TR-FRET IN-LEDGF/p75 DNA integration, Eu/Cy5. inhibition, % at 3.7 µM. 0.64% of 370,000 active;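 active = inhibition above the screen-wide mean plus 3 SD, cut at about 13% in these data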;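 also: signal is the Cy5 over europium emission ratio at 671 and 618 nm; 0% = plate median of compound wells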
rCAG binder conf: r(CAG) RNA repeat binding, confirmation | shares compounds with rCAG binder | TO-PRO-1 dye displacement fluorescence | inhibition, % at 3 µM | 70% of 4,300 active;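 active = inhibition above a per-plate cutoff, the mean inhibition of sample wells plus 3 SD, cut at about 35% in these data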;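 also: loss of TO-PRO-1 fluorescence as compound displaces dye from 1x1 AA loop RNA; 0% = DMSO only wells and 100% = 100 µM mitoxantrone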
dCAG dye counter: disrupts DNA CAG TO-PRO-1 complex, flagging rCAG hits | shares compounds with rCAG binder | d(CAG) DNA oligo TO-PRO-1 dye displacement, fluorescence | inhibition, % at 3 µM | 94% of 4,300 active | AID 652068;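 active = inhibition above its plate's cutoff, the mean test-well inhibition plus 3 SD, cut at about 4.8% in these data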;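 also: 0% = DNA dye mix with DMSO and 100% = 100 µM mitoxantrone; hits displace the dye from DNA and so lower well fluorescence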
dCAG dye DR: DNA CAG dye complex inhibition, dose response counter-screen; shares compounds with rCAG binder; DNA CAG/GTC duplex TO-PRO-1 dye displacement fluorescence; IC50, µM; 20% of 250 active; AID 686960; in the data active = IC50 below about 10 µM
* hit, by the source's call; i = inactive; / = not tested or not shown.

SMILES | HTRA1 inh | DAGLB inhibitor | PRMT1 inh | mABHD4 FP | rCAG binder | LEDGF integ inh | rCAG binder conf | dCAG dye counter | others
CCOC(=O)Cc1cc(=O)n2[nH]c(-c3ccccc3)c(-c3ccccc3)c2n1 | -13 | 12 | -5 | -6 | 40* | 9 | 43* | 15*
COc1ccc(S(=O)(=O)N2CCN(C(=O)C3CCCO3)CC2)cc1 (configuration not stated) | -5 | 1 | -2 | 3 | -2 | 5 | / | /
COc1ccc(C(=O)O/N=C(\N)c2ccccc2)cc1OC | 0 | -8 | 1 | -9 | 1 | 4 | / | /
OC(CSc1nnnn1-c1ccccc1)Cn1c2ccccc2c2ccccc21 (configuration not stated) | / | / | -2 | -46 | 5 | -1 | / | /
Cc1nc(Nc2nc(CSc3nc4ccccc4[nH]3)cc(=O)[nH]2)nc2ccccc12 | -55 | 2 | -2 | -27 | 41* | 2 | 32 | 21*
COc1ccc(C2C(C(=O)c3ccco3)=C(O)C(=O)N2CCN2CCOCC2)c(OC)c1 (configuration not stated) | 7 | -3 | 3 | -1 | 4 | 3 | / | /
CC1Sc2ccc(S(=O)(=O)CCC(=O)NC3CCCCCC3)cc2NC1=O (configuration not stated) | 2 | 1 | 3 | 1 | -4 | -6 | / | /
O=C(COc1cccc2ccccc12)Nc1ccc(Cl)cc1C(=O)O | -82 | 29 | 4 | -73 | 68* | 3 | 66* | 19*
O=C(NCc1n[nH]c(=S)n1-c1ccc(Cl)c(Cl)c1)c1ccc(S(=O)(=O)N2CCCCC2)cc1 | -6 | 6 | 23* | 6 | 36* | -3 | 30 | 11*
Cc1ccc(S(=O)(=O)Nc2ccccc2C(=O)OC(C)C(=O)Nc2ccc3ccccc3c2)cc1[N+](=O)[O-] (configuration not stated) | -40 | 0 | -1 | -29 | 39* | 0 | 42* | 17*
COc1ccc(OC)c(/C=C/C(=O)OCC(=O)Nc2nnc(-c3ccccc3)o2)c1 | 0 | 1 | -4 | -5 | 45* | 4 | 41* | 15*
CCc1cc(=O)oc2cc(C)cc(OCC(=O)N[C@@H](CSCc3ccccc3)C(=O)O)c12 | -5 | 4 | 0 | -1 | 47* | 0 | 40* | 8.3*
CN1CCN(C(=O)c2cc3sc4ccccc4c3s2)CC1 | / | / | 4 | -10 | -5 | -3 | / | /
O=C1NN(c2ccc(Cl)cc2)C(=O)/C1=C\c1ccc(-c2cccc(C(=O)O)c2)o1 | 5 | 22 | 21 | 23 | 97* | 0 | 66* | 28*
CC1CN(c2nc3ccccc3nc2SCC(=O)Nc2cccc(C(F)(F)F)c2)CC(C)O1 (configuration not stated) | -10 | -13 | 1 | 6 | 6 | 3 | / | /
COc1cc(/C=C2\SC(=Nc3ccc(N4CCOCC4)cc3)N(C)C2=O)ccc1OC(C)C(=O)O (configuration not stated) | 7 | 6 | 1 | -5 | 41* | 2 | 52* | 17*
COc1cc(/C=C2/S/C(=N/S(=O)(=O)Cc3ccccc3)NC2=O)c([N+](=O)[O-])cc1OC | 0 | 10 | 8 | 2 | 73* | -6 | 67* | 29*
CN(Cc1ccccc1)S(=O)(=O)c1ccc2c(c1)n(C)c(=O)c(=O)n2C | 5 | 1 | -1 | 0 | -2 | 1 | / | /
Cc1cccc(C)c1OCc1cc(C(=O)NCc2cn(C)nc2C)no1 | 5 | -1 | 1 | -3 | -4 | 3 | / | /
O=C(O)c1cc(OCc2ccccc2)cc(OCc2ccccc2)c1 | -30 | 7 | 3 | 6 | 43* | -1 | 40* | 8.0*
CCCCCOC(=O)C1C(c2ccccc2)C(C(=O)O)C1c1ccccc1 (configuration not stated) | -7 | 6 | -1 | 13 | 35* | 6 | 24 | 3
NC(=O)c1cccc2ccccc12 | 3 | 0 | -6 | 3 | -1 | -4 | / | /
CSc1ccc(/C=C/C(=O)NC(=O)c2ccccc2O)cc1 | 7 | 2 | 2 | -13 | 38* | -4 | 26 | 8.7*
COC(=O)c1sc(N2C(=O)C(O)=C(C(=O)c3ccc(C)o3)C2c2ccc(F)cc2)nc1C (configuration not stated) | -18 | 4 | 0 | -8 | 20 | -1 | / | /
COc1ccc(-n2c(C)cc(/C=C/c3nc(O)c([N+](=O)[O-])c(=O)[nH]3)c2C)cc1 | / | / | 6 | 8 | 17 | 3 | / | /
SMILES | HTRA1 inh | DAGLB inhibitor | PRMT1 inh | mABHD4 FP | rCAG binder | LEDGF integ inh | rCAG binder conf | dCAG dye counter | others
CCOC(=O)C1=C(O)/C(=C/c2ccc(-c3ccccc3C(=O)O)o2)SC1=Nc1ccc(OC)cc1 | 4 | 0 | 19 | 28 | 38* | 1 | 80* | 38*
Nc1ccc2nc(CCc3ccccc3)[nH]c2c1 | 14 | 2 | 0 | 12 | 2 | -3 | / | /
O=C(Nc1cnn(Cc2ccccc2)c1)c1nc2ncccn2n1 | 3 | 1 | 1 | -2 | 0 | 1 | / | /
Cc1nc(-c2ccc(F)cc2)c(CC(=O)Nc2ccc(C)c(S(=O)(=O)N3CCOCC3)c2)s1 | -14 | 0 | 1 | -11 | 11 | 1 | / | /
CCOC(=O)c1c(C)n(-c2ccccc2)c2ccc(OCCN(C)C)cc12 | 3 | -6 | 1 | 7 | -3 | -1 | / | /
O=C(CC1C(=O)NCCN1Cc1c(F)cccc1Cl)NC1CCCCCC1 (configuration not stated) | 0 | 2 | 4 | 2 | -11 | -8 | / | /
O=C(COc1cccc2ccccc12)Nc1cc(Cl)ccc1C(=O)O | -74 | 18 | -2 | -60 | 75* | 3 | 70* | 30* | dCAG dye DR=i
Cc1ccc(S(=O)(=O)Nc2ccccc2C(=O)Nc2ccc(S(=O)(=O)Nc3nccc(C)n3)cc2)cc1 | -7 | 10 | 0 | -6 | 59* | -3 | 55* | 24*
S=c1[nH]ncn1NCc1cccc(Br)c1 | / | / | -3 | -1 | -5 | 5 | / | /
Cc1ccc([C@@H]2CC=C(C(=O)O)[C@H](c3ccccc3F)N2S(=O)(=O)c2ccccc2C)cc1 | -8 | -2 | -1 | 18 | 51* | 2 | 59* | 24*
Oc1ccc(-c2cc(-c3ccc(O)cc3)nc(-c3ccccc3)n2)cc1 | -80 | -7 | 0 | -55 | 65* | 4 | 51* | 26* | dCAG dye DR=i

Screening results as filed in PubChem BioAssay.
